L major viab: Leishmania major promastigote growth inhibition. 200,000 compounds, 9% hits. Leishmania major promastigotes, resazurin fluorescence viability. inhibition, % at 10 µM; in the data active = inhibition above about 50%;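 note: promastigotes grown with compound for 44 hours at 28 °C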
MT stabilizer: stabilizes microtubules in HeLa cells; 200,000 compounds, 0.83% hits; HeLa tubulin immunostaining HCS, 24 h; share of cells brighter than vehicle mean+2SD; AID 2205; % tubulin-high responders, % at 10 µM;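 active = plate Z-score above 3 for both tubulin-high and condensed-nucleus cell shares, with cell loss under 80%, at 10 µM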;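 note: anti alpha tubulin signal scored within the nucleus-defined area of each cell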
bCat nuc transl: beta-catenin nuclear translocation modulation; HeLa beta-catenin nuclear translocation, immunofluorescence imaging; nuclear translocation activity, % at 5 µM; 190,000 compounds, 0.3% hits;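 active = nuclear translocation activity above 50% at 5 µM, with a well cell count of 50 or more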;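 note: per-cell ratio of nuclear to cytoplasmic median beta-catenin stain intensity; plate controls were DMSO negative control for no effect and GSK-3 inhibitor IX positive control for full effect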
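Signal – beta-catenin immunofluorescence imaging with DAPI · Test system – human HeLa cell line · Dosing – 5 µM primary single dose, 0.1% DMSO, 0.02–20 µM confirmation series · Measure – % activation, nuclear-to-cytoplasmic median beta-catenin signal ratio per cell · Incubation – 24 h compound exposure at 37°C, 5% CO2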
Autophagy HCS: autophagy modulation, high-content screen. MEF GFP-LC3 puncta imaging; test concentration mostly 10 µM. calls only at 10 µM (by protocol). 190,000 compounds, 0.98% hits;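 active = percentage of spot-positive cells more than 3 SD above its plate mean, without a fluorescence outlier flag or 80% toxicity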;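 note: spot-positive cell cutoff set from DMSO-treated cells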
CHOP inhibitor: CHOP inhibition in unfolded protein response | inhibition, % at 10 µM | 220,000 compounds, 3.8% hits | CHO-K1 CHOP-promoter luciferase, tunicamycin-induced, 15-18 h | AID 2732;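 active = compounds that reduced the stress-induced luciferase reporter signal by more than about 70% of percent inhibition, limit read from the data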;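 note: 0% = tunicamycin plus vehicle and 100% = wells without tunicamycin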
Dynein transport: dynein cargo transport inhibition. AID 1381. z-score, hits read low. 220,000 compounds, 0.47% hits. 3617.4 mouse cells, GR-EGFP nuclear translocation imaging; test concentration mostly 20 µM; stimulated with dexamethasone, 1 µM; active compounds read low;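 active = plate z-score of nuclear minus cytoplasmic receptor signal below a set negative limit, without overly bright fluorescence or cell loss, cut at about -3.5 in these data, passing the limit was not always enough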;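 note: z-score of nuclear minus cytoplasmic ring GR-EGFP intensity difference per well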
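medium = tetracycline-free induction medium containing charcoal-stripped FBS | probe or stimulus = dexamethasone, 1.0 µM final | timing = 48 h induction, then 1 h compound, then 30 min agonist, 37 °C | detection = automated 10x imaging of fixed Hoechst-stained cells | read-out basis = nuclear versus cytoplasmic GR-EGFP signal, averaged per well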
Starred values were filed as active, the others as inactive; i = inactive; / = no result shown; + = active, no number. Hits are enriched below; roughly 12% of the tested compounds scored in any of these assays.

SMILES | L major viab | MT stabilizer | bCat nuc transl | Autophagy HCS | CHOP inhibitor | Dynein transport
CCN1CCN(c2ccc(NC(=O)c3ccccc3F)cc2Cl)CC1 | 75* | 3 | 0 | i | -21 | 2.9
CCOCCCNC(=O)c1ccc(CS(=O)(=O)Cc2ccc(C)cc2)o1 | -3 | 2 | 1 | i | 27 | -0.63
Cc1ccc(NC(=O)CSc2nc(-c3ccco3)cc(C(F)(F)F)n2)cc1C | 1 | 49* | 28 | i | 68 | -0.29
O=C(COc1ccc(Br)cc1Cl)NC(=O)NCc1ccccc1 | 54* | 2 | / | i | 80* | 0.37
Cc1oc2ccc(O)cc2c1C(=O)c1ccc([N+](=O)[O-])cc1 | 8 | 2 | -1 | i | 27 | -0.5
C/C(=N\NC(=O)c1ccc(C)cc1C)c1ccc(-n2ccnc2)cc1 | 79* | 5 | 0 | i | 12 | -0.25
O=C(c1cc2nc(-c3ccco3)cc(C(F)(F)F)n2n1)N1CCCc2ccccc21 | -5 | 6 | -5 | i | 71* | 0.093
O=C(N=Nc1c(O)[nH]c2ccc(Br)cc12)c1cc(-c2cccc3ccccc23)n[nH]1 | 66* | 2 | 1 | i | 62 | 1.1
Fc1cccc(NC(=S)N2CCn3cccc3C2c2cccnc2)c1 (stereo unspecified) | 92* | 2 | 0 | i | -5 | 0.13
Cc1ccc(CNC(=O)C2CC3Cn4c(nc5cc(Cl)c(Cl)cc54)C3N2C)o1 (stereo unspecified) | / | / | -1 | / | -11 | -0.93
Fc1ccccc1CSc1nc2ccccc2[nH]1 | 91* | 2 | / | i | 42 | -1.2
CC(C)c1ccc(NCCC(=O)c2cccs2)cc1 | 16 | 2 | -2 | i | 27 | 1.2
CSc1nc2cc(C)nn2c(-c2ccccc2Cl)c1C#N | / | / | 2 | / | -28 | 0.72
Cc1cccc(C)c1NC(=O)c1cccc2c1-c1ccccc1C2=O | 8 | 1 | -2 | i | 78* | -0.64
O=C(NC(=S)NC1CCCc2ccccc21)c1ccco1 (stereo unspecified) | 4 | 4 | -1 | + | 22 | -0.023
COCCOC(=O)c1c(C)oc2ccc(NS(=O)(=O)c3ccccc3)cc12 | 8 | 4 | 3 | i | 6 | -1.5
CC(C)N(CC(N)=O)C(=O)c1sc2cc(F)ccc2c1Cl | -1 | 3 | 2 | i | -4 | 0.26
CC(C)NCC(O)COc1cccc2ccccc12 (stereo unspecified) | / | / | -1 | / | -6 | -1.2
O=C(CCc1ccccc1)Nc1nnc(-c2cccs2)o1 | 57* | 7 | / | i | 9 | 0.046
Cn1nc(-c2ccccc2)c(N2CCCCC2)cc1=O | 4 | 5 | 2 | i | 2 | -1.1
COc1cccc(-c2nnc(SC(C(=O)c3c[nH]c4ccccc34)c3ccccc3)n2C)c1 (stereo unspecified) | 98* | 2 | / | i | 60 | 0.045
Cc1ccc(C)c(N2CCN(c3cnn(-c4nc5ccccc5s4)c(=O)c3Cl)CC2)c1 | 32 | 2 | 3 | i | 70 | 0.66
CCOC(=O)N1CCN(CC(O)COCC2=CCC3CC2C3(C)C)CC1 (stereo unspecified) | 94* | 7 | -1 | i | 38 | -0.28
CCOc1ccccc1OCCOCCOc1ccccc1[N+](=O)[O-] | -2 | 2 | 2 | i | 20 | 0.56
Cc1cc(C(=O)CN2C(=O)NC3(CCCc4ccccc43)C2=O)c(C)n1Cc1ccccc1 (stereo unspecified) | 53* | 4 | -7 | i | 43 | 0.025
CC(Sc1nc(-c2ccccc2)cc(C(F)(F)F)n1)C(=O)N1CCCC1 (stereo unspecified) | -1 | 10 | 0 | / | 92* | -0.34
O=C(N/N=C/c1ccc(Cl)cc1Cl)C(=O)NC1CC1 | -10 | 2 | -1 | i | 68 | -0.37
COc1cc(CNCCN2CCOCC2)ccc1OCc1cccc(Cl)c1 | 95* | 2 | 0 | i | 10 | 0.3
COC(=O)c1ccc(-c2nn(C)c(=O)c3ccccc23)cc1 | -4 | 3 | -1 | / | -7 | 0.055
COCCCN1CN(S(=O)(=O)c2ccc(Cl)cc2)c2nc3ccccc3nc21 | 59* | 3 | -2 | i | 93* | 0.02

Source: PubChem (several laboratories)
